Source: PubChem BioAssay
Calls of active or inactive are those of the source.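 Rule for the calls, unless noted: active = viability loss from added drug above about 55%, and viability with drug at most 40%, in both replicates (limit read from the data, passing the limit was not always enough); inconclusive = both conditions met in only one replicate; inactive = neither replicate meets both conditions.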

Tests used:
[1] = reduced viability of SK-BR-3 breast cancer cells – cell-based, 24 h, human, pilot screen (AID 572;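 active = viability at or below 10% of carrier control in both of two separate runs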;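 note: compound exposure lasted between 18 and 24 h rather than exactly 24 h; 100% = carrier-treated control wells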); settings: SK-BR-3 viability, CellTiter-Glo luminescence, at 10 µM, stronger effect = lower value
[2] = HUVEC growth inhibition – cell-based, human, primary screen (AID 575;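 active = viability at or below 30% in both replicate assays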;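 note: 100% = median of untreated cell wells with 0.1% DMSO on each plate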); settings: HUVEC proliferation, CellTiter-Glo luminescence, 72 h; at 10 µM; stronger effect = lower value
How it was run: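 Test system: primary human umbilical vein endothelial cells. Quantity: 1250 cells/well. Compound: single 10 µM dose, 0.1% DMSO, from 5x medium stock. Timing: 72 h treatment at 37 °C. Detection: ATP-based CellTiter-Glo luminescent read. Benchmarks: vehicle and MePR control wells. Format: 384-well plates coated with collagen.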

[3] = H69AR cell proliferation blockers – human, duplicate replicates, primary screen (AID 580;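 active = viability at or under a set limit in both replicates, limit being median viability minus 3 SD, cut at about 48% in these data, passing the limit was not always enough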;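 note: 100% = mean luminescence of untreated wells and 0% = no signal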); settings: H69AR lung tumor cells viability, ATP luminescence, 72 h; at 10 µM; stronger effect = lower value
[4] = MRP1 drug-resistance reversers in H69AR cells – cell-based, doxorubicin co-treatment, pilot screen (AID 601); settings: CellTiter-Glo, 72 h, at 10 µM; for differential viability (reversal): stronger effect = higher value
[5] = yeast transport mutant growth inhibition pilot in 384-well plates, post-Golgi transport modulator project (AID 636; in the data active = inhibition above about 31%); settings: absorbance 615 nm, about 18 h, stronger effect = higher value
[6] = growth suppression of yeast trafficking mutant, preliminary HTS, modulators of trafficking downstream of Golgi apparatus project, 1536-format plate, OD 615 nm (AID 637; in the data active = inhibition above about 30%); settings: yeast transport mutant growth, absorbance 615 nm, 18 h; stronger effect = higher value
[7] = H69AR cells + 2 uM doxorubicin, measured here: viability with 2 uM doxorubicin, stronger effect = lower value
[8] = H69AR cells, compound alone cytotoxicity

In the case of `CC(=O)Nc1nc(=S)ss1`, the viability [1] is reported as 135% (inactive), the viability [2] is reported as 103% (inactive) and the viability [3] is reported as 87.5% (inactive). For the same molecule, the differential viability (reversal) ([4]; H69AR cells + 2 uM doxorubicin) was -8.28% (inactive), the viability [4, 7] was 95.7% and the viability [4, 8] was 87.5%. The inhibition [5] was -1.3% (inactive) and the inhibition [6] was -0.33% (inactive).
For `CC1(C)CC(=O)C(CC(=O)NC(=O)NCc2ccccc2)=C(O)C1`, the viability [1] was 114% (inactive), the viability [2] was 81.9% (inactive) and the viability [3] was 105% (inactive). For the same molecule, the differential viability (reversal) ([4]; H69AR cells + 2 uM doxorubicin) was 9.89% (inactive), the viability [4, 7] was 94.7% and the viability [4, 8] was 105%. For the same molecule, the inhibition [5] was -4.52% (inactive) and the inhibition [6] was -10% (inactive).
In the case of `CC1=Nn2c(nnc2-c2ccc(F)cc2)SC1`, the viability [1] is reported as 85% (inactive), the viability [2] is reported as 97% (inactive) and the viability [3] is reported as 97.2% (inactive). The differential viability (reversal) ([4]; H69AR cells + 2 uM doxorubicin) was 0.585% (inactive), the viability [4, 7] was 96.6% and the viability [4, 8] was 97.2%. The inhibition [5] was -5.14% (inactive) and the inhibition [6] was -2.55% (inactive).
With `CSc1c(CC(=O)NCCO)n(C)c2ccccc12` the viability [1] was 108% (inactive), the viability [2] was 111% (inactive) and the viability [3] was 102% (inactive). The differential viability (reversal) ([4]; H69AR cells + 2 uM doxorubicin) was 9.3% (inactive), the viability [4, 7] was 93.1% and the viability [4, 8] was 102%. The inhibition [5] was -4.13% (inactive) and the inhibition [6] was 0.91% (inactive).
In the case of `O=C(O)CCc1ccc(-c2cccs2)n1NC(=O)c1ccccc1Br`, the viability [1] is reported as 96% (inactive), the viability [2] is reported as 104% (inactive) and the viability [3] is reported as 106% (inactive). The differential viability (reversal) ([4]; H69AR cells + 2 uM doxorubicin) was 16% (inactive), the viability [4, 7] was 89.5% and the viability [4, 8] was 106%. The inhibition [5] was -6.71% (inactive) and the inhibition [6] was 4.36% (inactive).
With `Cc1[nH]c2ccc(F)cc2c(=O)c1SC(F)(F)C(F)C(F)(F)F` (centres undefined) the viability [1] was 72% (inactive), the viability [2] was 92.5% (inactive) and the viability [3] was 83.3% (inactive). The differential viability (reversal) ([4]; H69AR cells + 2 uM doxorubicin) was -14.3% (inactive), the viability [4, 7] was 97.6% and the viability [4, 8] was 83.3%. The inhibition [5] was -5.95% (inactive) and the inhibition [6] was -5.27% (inactive).
With `Cc1cc(NC(=O)C(C)(C)C)no1` the viability [1] was 82% (inactive), the viability [2] was 92.7% (inactive) and the viability [3] was 99.2% (inactive). For the same molecule, the differential viability (reversal) ([4]; H69AR cells + 2 uM doxorubicin) was 16% (inactive), the viability [4, 7] was 83.3% and the viability [4, 8] was 99.2%. The inhibition [5] was -1.2% (inactive) and the inhibition [6] was -0.73% (inactive).
With `CCC(=O)Nc1nn(C)c2nc3c(C)cccc3cc12` the viability [1] was 92% (inactive), the viability [2] was 105% (inactive) and the viability [3] was 104% (inactive). For the same molecule, the differential viability (reversal) ([4]; H69AR cells + 2 uM doxorubicin) was 17.2% (inactive), the viability [4, 7] was 86.4% and the viability [4, 8] was 104%. The inhibition [5] was -3.47% (inactive) and the inhibition [6] was -4.18% (inactive).
For `COc1ccc(OCCOC(=O)c2cccc(-n3cnnn3)c2)cc1`, the viability [1] was 90% (inactive), the viability [2] was 107% (inactive) and the viability [3] was 100% (inactive). The differential viability (reversal) ([4]; H69AR cells + 2 uM doxorubicin) was 7.56% (inactive), the viability [4, 7] was 92.6% and the viability [4, 8] was 100%. For the same molecule, the inhibition [5] was -8.36% (inactive) and the inhibition [6] was 1.64% (inactive).
With `c1ccc(Cn2ncc3c2ncn2c(-c4ccncc4)nnc32)cc1` the viability [1] was 99% (inactive), the viability [2] was 95.3% (inactive) and the viability [3] was 95% (inactive). The differential viability (reversal) ([4]; H69AR cells + 2 uM doxorubicin) was -1.95% (inactive), the viability [4, 7] was 96.9% and the viability [4, 8] was 95%. The inhibition [5] was -8.77% (inactive) and the inhibition [6] was -6.77% (inactive).
For `O=C(CSc1nnc(-c2ccco2)n1CC1CCCO1)NC1CCCC1` (centres undefined), the viability [1] was 116% (inactive), the viability [2] was 94.6% (inactive) and the viability [3] was 94.3% (inactive). The differential viability (reversal) ([4]; H69AR cells + 2 uM doxorubicin) was 7.47% (inactive), the viability [4, 7] was 86.8% and the viability [4, 8] was 94.3%. The inhibition [5] was -2% (inactive) and the inhibition [6] was -5.27% (inactive).
In the case of `CC(=O)OC(C(=O)NC1CCCCC1)c1ccncc1` (centres undefined), the viability [1] is reported as 88% (inactive), the viability [2] is reported as 98% (inactive) and the viability [3] is reported as 109% (inactive). The differential viability (reversal) ([4]; H69AR cells + 2 uM doxorubicin) was 21.3% (inactive), the viability [4, 7] was 87.7% and the viability [4, 8] was 109%. The inhibition [5] was -0.14% (inactive) and the inhibition [6] was -0.48% (inactive).
For `O=C(CCn1c(=O)oc2ccccc21)N1CCN(c2ccccc2Cl)CC1`, the viability [1] was 72% (inactive), the viability [2] was 54.2% (inactive) and the viability [3] was 11.2% (active). For the same molecule, the differential viability (reversal) ([4]; H69AR cells + 2 uM doxorubicin) was -55.1% (inactive), the viability [4, 7] was 66.3% and the viability [4, 8] was 11.2%. For the same molecule, the inhibition [5] was 7.3% (inactive) and the inhibition [6] was -2% (inactive).
For `Cc1c(C)[n+](=O)c2c(n1[O-])CCCCC2`, the viability [1] was 89% (inactive), the viability [2] was 93.5% (inactive) and the viability [3] was 96% (inactive). For the same molecule, the differential viability (reversal) ([4]; H69AR cells + 2 uM doxorubicin) was 9.67% (inactive), the viability [4, 7] was 86.3% and the viability [4, 8] was 96%. The inhibition [5] was -1.43% (inactive) and the inhibition [6] was -2.3% (inactive).
With `COc1ccc(S(=O)(=O)Nc2cc(C)on2)cc1OC` the viability [1] was 80% (inactive), the viability [2] was 97.1% (inactive) and the viability [3] was 105% (inactive). The differential viability (reversal) ([4]; H69AR cells + 2 uM doxorubicin) was 1.57% (inactive), the viability [4, 7] was 104% and the viability [4, 8] was 105%. The inhibition [5] was -1.1% (inactive) and the inhibition [6] was -5.81% (inactive).
In the case of `O=C(c1cnc2sccn2c1=O)N1CCc2ccccc2C1`, the viability [1] is reported as 95% (inactive), the viability [2] is reported as 95.7% (inactive) and the viability [3] is reported as 104% (inactive). The differential viability (reversal) ([4]; H69AR cells + 2 uM doxorubicin) was 7.95% (inactive), the viability [4, 7] was 96.2% and the viability [4, 8] was 104%. For the same molecule, the inhibition [5] was -2.8% (inactive) and the inhibition [6] was -4.36% (inactive).
With `O=C(NO)c1ccccc1O` the viability [1] was 109% (inactive), the viability [2] was 86.7% (inactive) and the viability [3] was 105% (inactive). The differential viability (reversal) ([4]; H69AR cells + 2 uM doxorubicin) was 23.1% (inactive), the viability [4, 7] was 81.8% and the viability [4, 8] was 105%. The inhibition [5] was -1.95% (inactive) and the inhibition [6] was 6.83% (inactive).
For `CC(O)Cn1cnc2c1c(=O)n(C)c(=O)n2C` (centres undefined), the viability [1] was 107% (inactive), the viability [2] was 106% (inactive) and the viability [3] was 95.8% (inactive). For the same molecule, the differential viability (reversal) ([4]; H69AR cells + 2 uM doxorubicin) was -0.25% (inactive), the viability [4, 7] was 96.1% and the viability [4, 8] was 95.8%. For the same molecule, the inhibition [5] was -1.04% (inactive) and the inhibition [6] was 0.17% (inactive).
With `CCOC(=O)CNC(=O)CSc1nnnn1-c1cc(C)ccc1C` the viability [1] was 105% (inactive), the viability [2] was 105% (inactive) and the viability [3] was 110% (inactive). For the same molecule, the differential viability (reversal) ([4]; H69AR cells + 2 uM doxorubicin) was 12.1% (inactive), the viability [4, 7] was 98.1% and the viability [4, 8] was 110%. The inhibition [5] was -2.08% (inactive) and the inhibition [6] was -1.48% (inactive).
For `CC(=O)N=c1sc(S(N)(=O)=O)nn1C`, the viability [1] was 84% (inactive), the viability [2] was 77.6% (inactive) and the viability [3] was 93.9% (inactive). The differential viability (reversal) ([4]; H69AR cells + 2 uM doxorubicin) was 21.1% (inactive), the viability [4, 7] was 72.8% and the viability [4, 8] was 93.9%. The inhibition [5] was 0.39% (inactive) and the inhibition [6] was 3.17% (inactive).
For `O=C(Nc1sccc1C(=O)NCc1ccco1)c1cccnc1`, the viability [1] was 90% (inactive), the viability [2] was 96.8% (inactive) and the viability [3] was 79.6% (inactive). For the same molecule, the differential viability (reversal) ([4]; H69AR cells + 2 uM doxorubicin) was -4.98% (inactive), the viability [4, 7] was 84.5% and the viability [4, 8] was 79.6%. For the same molecule, the inhibition [5] was -0.55% (inactive) and the inhibition [6] was 2.55% (inactive).
With `Cc1ccccc1Nc1cc2ccccc2c(=O)[nH]1` the viability [1] was 95.5% (inactive), the viability [2] was 63.8% (inactive) and the viability [3] was 102% (inactive). The differential viability (reversal) ([4]; H69AR cells + 2 uM doxorubicin) was 2.71% (inactive), the viability [4, 7] was 99.5% and the viability [4, 8] was 102%. For the same molecule, the inhibition [5] was 4.61% (inactive) and the inhibition [6] was 17.8% (inactive).
For `Cn1c(=O)[nH]c(=O)c2c1nc(Br)n2Cc1ccccc1F`, the viability [1] was 116% (inactive), the viability [2] was 78% (inactive) and the viability [3] was 86.9% (inactive). For the same molecule, the differential viability (reversal) ([4]; H69AR cells + 2 uM doxorubicin) was 16.6% (inactive), the viability [4, 7] was 70.2% and the viability [4, 8] was 86.9%. For the same molecule, the inhibition [5] was 3.15% (inactive) and the inhibition [6] was 3.87% (inactive).
